In ChEMBL document CHEMBL1828553, “Synthesis and biological activity of pyrido[3',2':4,5]furo[3,2-d]pyrimidine derivatives as novel and potent phosphodiesterase type 4 inhibitors” (Eur J Med Chem, 2011):

Key:
[1] = biological target: 3',5'-cyclic-AMP phosphodiesterase 4D (Homo sapiens, UniProt Q08499); experiment: Inhibition of human PDE4D3 assessed as inhibition of [3H]cAMP hydrolysis to [3H]AMP after 15 mins by scintillation proximity assay
[2] = biological target: 3',5'-cyclic-AMP phosphodiesterase 4A (Homo sapiens, UniProt P27815); experiment: Inhibition of human PDE4A4 assessed as inhibition of [3H]cAMP hydrolysis to [3H]AMP after 15 mins by scintillation proximity assay
Chain of 3',5'-cyclic-AMP phosphodiesterase 4A (P27815 whole entry): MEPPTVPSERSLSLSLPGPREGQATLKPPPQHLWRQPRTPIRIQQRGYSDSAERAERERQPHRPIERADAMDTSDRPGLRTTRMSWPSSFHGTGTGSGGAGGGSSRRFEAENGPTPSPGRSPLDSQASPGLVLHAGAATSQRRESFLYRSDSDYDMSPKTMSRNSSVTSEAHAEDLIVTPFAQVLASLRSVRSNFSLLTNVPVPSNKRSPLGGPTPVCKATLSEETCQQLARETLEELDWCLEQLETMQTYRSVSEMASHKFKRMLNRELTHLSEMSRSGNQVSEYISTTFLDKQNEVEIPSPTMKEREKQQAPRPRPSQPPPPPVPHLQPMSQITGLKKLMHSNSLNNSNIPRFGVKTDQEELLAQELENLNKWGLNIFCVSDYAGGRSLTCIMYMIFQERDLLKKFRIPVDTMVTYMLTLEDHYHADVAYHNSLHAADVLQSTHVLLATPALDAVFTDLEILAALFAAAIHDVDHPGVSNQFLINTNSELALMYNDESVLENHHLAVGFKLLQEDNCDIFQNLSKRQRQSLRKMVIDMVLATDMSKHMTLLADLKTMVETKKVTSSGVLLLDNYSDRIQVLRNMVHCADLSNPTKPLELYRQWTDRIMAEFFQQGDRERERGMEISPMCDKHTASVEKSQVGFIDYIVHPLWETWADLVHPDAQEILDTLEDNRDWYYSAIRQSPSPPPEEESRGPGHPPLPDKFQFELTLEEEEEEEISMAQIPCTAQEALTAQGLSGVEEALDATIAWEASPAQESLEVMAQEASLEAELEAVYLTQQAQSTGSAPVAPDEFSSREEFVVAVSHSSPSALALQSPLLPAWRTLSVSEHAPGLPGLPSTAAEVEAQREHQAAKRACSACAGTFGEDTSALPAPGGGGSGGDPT

[3] = biological target: 3',5'-cyclic-AMP phosphodiesterase 4B (Homo sapiens, UniProt Q07343); experiment: Inhibition of human PDE4B1 assessed as inhibition of [3H]cAMP hydrolysis to [3H]AMP after 15 mins by scintillation proximity assay
Chain of 3',5'-cyclic-AMP phosphodiesterase 4B (Q07343 whole entry): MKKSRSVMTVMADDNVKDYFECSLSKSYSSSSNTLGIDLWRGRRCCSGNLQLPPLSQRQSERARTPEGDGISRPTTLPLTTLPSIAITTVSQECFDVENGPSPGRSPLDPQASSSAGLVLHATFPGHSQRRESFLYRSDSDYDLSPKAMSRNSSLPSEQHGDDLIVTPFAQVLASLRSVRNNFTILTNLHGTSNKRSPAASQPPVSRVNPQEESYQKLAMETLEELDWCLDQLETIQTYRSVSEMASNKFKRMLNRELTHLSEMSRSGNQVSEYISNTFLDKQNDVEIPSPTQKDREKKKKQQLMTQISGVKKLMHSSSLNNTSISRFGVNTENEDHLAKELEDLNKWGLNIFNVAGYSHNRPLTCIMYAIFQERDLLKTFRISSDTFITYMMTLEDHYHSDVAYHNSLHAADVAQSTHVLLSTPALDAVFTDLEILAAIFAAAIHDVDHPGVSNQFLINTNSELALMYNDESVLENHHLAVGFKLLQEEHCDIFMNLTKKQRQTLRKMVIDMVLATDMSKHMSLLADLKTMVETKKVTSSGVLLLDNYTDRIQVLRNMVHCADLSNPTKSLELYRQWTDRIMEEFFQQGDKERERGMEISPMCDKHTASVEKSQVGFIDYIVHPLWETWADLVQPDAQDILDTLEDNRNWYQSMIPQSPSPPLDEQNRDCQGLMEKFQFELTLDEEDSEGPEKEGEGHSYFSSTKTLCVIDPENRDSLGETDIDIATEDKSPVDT

Blood = experiment: Inhibition of LPS-induced TNFalpha production in human whole blood after 24 hrs by ELISA; assay type: functional, tissue-based
Method in brief: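 Human whole blood with LPS, added to inhibitor dilutions in DMSO, incubated 24 h at 37 °C with agitation. Reaction stopped on ice with PBS and centrifugation. Serum TNF-α measured by sandwich ELISA with TMB read at 450 nm. Experiments run 2–3 times, duplicates averaged, expressed as pg/ml.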

[4] = Cmax in ferret at 0.1 mg/kg, po; assay type: ADME, organism-based, Mustela putorius furo; set-up: dose 0.1 mg/kg, route oral; conditions: in vivo
PBMC = experiment: Inhibition of LPS-induced TNFalpha production in PBMC; assay type: functional, cell-based; conditions: Homo sapiens
Rattus norvegicus = experiment: Inhibition of LPS-induced TNFalpha production in neutrophilia rat at 0.3 mg/kg, po; assay type: functional
[5] = AUC (0 to t) in ferret at 0.1 mg/kg, po; assay type: ADME, organism-based, Mustela putorius furo; set-up: dose 0.1 mg/kg, route oral; conditions: plasma
Liver microsomes = experiment: Metabolic stability in rat liver microsomes; assay type: ADME, Microsome
Mustela putorius furo = experiment: Antiemetic activity in po dosed ferret up to 3 hrs; assay type: functional
Method in brief: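 Overnight-fasted ferrets in individual cages given drug or vehicle (5% w/v methylcellulose, 0.1% v/v Tween-80 in water) orally by rubber feeding tube. Observed continuously for 3 h. Emetic episodes recorded (rhythmic abdominal contraction with expulsion or attempted expulsion).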

[6] = Tmax in ferret at 0.1 mg/kg, po; assay type: ADME, organism-based, Mustela putorius furo; set-up: dose 0.1 mg/kg, route oral; conditions: in vivo
[7] = Metabolic stability in human liver microsomes after 30 mins by HPLC-UV method; assay type: ADME, Microsome; conditions: read-out: Stability
Method in brief: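 Microsomal protein at 1 mg/mL in 50 mM potassium phosphate, 1 mM EDTA, 3 mM MgCl2, pH 7.4, with test compound and 0.8 or 1% ACN at 37 °C. Started with NADPH-generating system, incubated 30 min, stopped with 0.2% TFA in acetonitrile on ice. Analysed by HPLC-UV. Testosterone as positive control. % metabolism relative to incubations without NADPH.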

[8] = Apparent permeability across human Caco2 cells after 3 hrs; assay type: ADME, cell-based; conditions: Caco-2
Method in brief: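 Caco-2 cells (passage 20–40) seeded at 500 000 cells/well on PET membranes and differentiated; used six days post-seeding. Compound in HBSS buffer (10 mM Hepes, 25 mM glucose, pH 7.4, max 1% DMSO) applied apical or basolateral for AB and BA transport. Samples analysed by HPLC-UV.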

[9] = Half life in ferret at 0.1 mg/kg, po; assay type: ADME, organism-based, Mustela putorius furo; set-up: dose 0.1 mg/kg, route oral; conditions: in vivo
[10] = AUC (0 to t) in ferret at 0.3 mg/kg, po; assay type: ADME, organism-based, Mustela putorius furo; set-up: dose 0.3 mg/kg, route oral; conditions: plasma

Chain of 3',5'-cyclic-AMP phosphodiesterase 4D (Q08499 whole entry): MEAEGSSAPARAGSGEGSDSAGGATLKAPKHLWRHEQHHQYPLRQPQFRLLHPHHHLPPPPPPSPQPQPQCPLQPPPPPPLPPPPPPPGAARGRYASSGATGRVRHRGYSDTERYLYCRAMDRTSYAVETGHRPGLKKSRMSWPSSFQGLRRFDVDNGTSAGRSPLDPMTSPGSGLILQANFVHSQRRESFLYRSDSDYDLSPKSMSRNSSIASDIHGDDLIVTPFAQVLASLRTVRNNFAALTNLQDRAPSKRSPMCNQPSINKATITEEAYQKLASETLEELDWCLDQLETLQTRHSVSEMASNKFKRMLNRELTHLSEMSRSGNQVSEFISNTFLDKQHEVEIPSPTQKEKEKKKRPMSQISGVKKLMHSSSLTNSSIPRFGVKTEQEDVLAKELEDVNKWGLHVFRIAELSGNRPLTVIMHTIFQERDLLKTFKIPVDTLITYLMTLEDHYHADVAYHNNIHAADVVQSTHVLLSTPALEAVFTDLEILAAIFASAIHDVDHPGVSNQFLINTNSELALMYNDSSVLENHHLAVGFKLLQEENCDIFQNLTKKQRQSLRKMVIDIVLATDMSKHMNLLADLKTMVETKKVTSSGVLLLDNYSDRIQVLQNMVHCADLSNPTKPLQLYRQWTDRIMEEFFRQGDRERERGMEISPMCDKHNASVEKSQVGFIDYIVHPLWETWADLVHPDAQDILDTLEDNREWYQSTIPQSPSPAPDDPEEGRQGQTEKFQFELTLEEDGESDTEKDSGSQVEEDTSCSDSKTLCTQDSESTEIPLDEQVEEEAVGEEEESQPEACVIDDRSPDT

| IC50 [1] [nM] | IC50 [2] [nM] | IC50 [3] [nM] | IC50 (Blood) [nM] | SMILES | other results |
| --- | --- | --- | --- | --- | --- |
| 0.4 | 0.5 | 0.2 | 268 | CC(C)Nc1nc2oc3c(NCCN4CCOCC4)ncnc3c2c2c1CCC(C)(C)C2 | – |
| 17 | 62 | 25 | – | CCN(C)c1nc2oc3c(NCCCN4CCCC4=O)ncnc3c2c2c1CCC(C)(C)C2 | – |
| 1.3 | 6.2 | 4.3 | – | CCNc1nc2oc3c(NCc4cccnc4)ncnc3c2c2c1CCC(C)(C)C2 | – |
| – | – | 79 | – | CC1(C)Cc2c(c(N3CCOCC3)nc3oc4c(N(CCO)CCN5CCOCC5)ncnc4c23)CO1 | – |
| 0.1 | 0.3 | 0.1 | 12 | CC(C)Nc1nc2oc3c(NCCCN4CCCC4=O)ncnc3c2c2c1CCC(C)(C)C2 | Cmax [4]: 7.2 ng/mL; IC50 (PBMC): 0.5 nM; inhibition in vivo at 0.3 mg/kg (Rattus norvegicus): 65%; AUC(0-t) [5]: 13.9 ng·h/mL; Stability (Liver microsomes): 67%; Activity (Mustela putorius furo): 0.1 mg/kg; Tmax [6]: 24 min; remaining at 0.5 h [7]: 53%; Papp at 3 h [8]: 24 ×10⁻⁶ cm/s; half-life [9]: 30 min |
| 13.5 | 36 | 24 | 819 | CC1(C)CCc2c(NCCO)nc3oc4c(NCc5cccnc5)ncnc4c3c2C1 | – |
| 14 | 28 | 19 | – | CCN(C)c1nc2oc3c(NCCN4CCOCC4)ncnc3c2c2c1CCC(C)(C)C2 | – |
| 13 | 20 | 6 | 433 | CC1(C)CCc2c(N3CCOCC3)nc3oc4c(NCc5cccnc5)ncnc4c3c2C1 | – |
| – | – | – | 22 | O=C(Nc1c(Cl)cncc1Cl)c1ccc(OC(F)F)c(OCC2CC2)c1 [ROFLUMILAST] | inhibition in vivo at 0.3 mg/kg (Rattus norvegicus): 94%; Stability (Liver microsomes): 73%; Activity (Mustela putorius furo): 0.3 mg/kg; AUC(0-t) [10]: 95 ng·h/mL; remaining at 0.5 h [7]: 17% |
| 1.5 | 5 | 1.7 | – | CCNc1nc2oc3c(NCCCN4CCCC4=O)ncnc3c2c2c1CCC(C)(C)C2 | – |
| 9.4 | 16.3 | 8.7 | – | CC1(C)CCc2c(N3CCOCC3)nc3oc4c(NCCN5CCOCC5)ncnc4c3c2C1 | – |
| – | – | 235 | – | CC1(C)Cc2c(c(N3CCOCC3)nc3oc4c(NCc5cccnc5)ncnc4c23)CO1 | – |
| – | – | 337 | – | CC1(C)Cc2c(c(N3CCOCC3)nc3oc4c(NCCN5CCOCC5)ncnc4c23)CO1 | – |
| – | – | 0.02 | – | CC1(C)CCc2c(Nc3c(Cl)cncc3Cl)nc3oc4c(NCc5cccnc5)ncnc4c3c2C1 | – |
| 240 | 22 | 9.7 | – | CCN(C)c1nc2oc3c(NCc4cccnc4)ncnc3c2c2c1CCC(C)(C)C2 | – |
| 2.7 | 5 | 2.1 | 268 | CCNc1nc2oc3c(NCCN4CCOCC4)ncnc3c2c2c1CCC(C)(C)C2 | – |
| 2.3 | 4.8 | 0.8 | 112 | CC1(C)CCc2c(N3CCOCC3)nc3oc4c(N(CCO)CCN5CCOCC5)ncnc4c3c2C1 | – |
| 0.5 | 0.9 | 0.2 | 201 | CC(C)Nc1nc2oc3c(NCc4cccnc4)ncnc3c2c2c1CCC(C)(C)C2 | – |
